HCT116 bCat-KO – primary screen for growth suppressors in beta-catenin knockout HCT116 cells (colon tumor, human); HCT116 beta-catenin knockout viability, CellTiter-Glo, 60 h; hits give low values; viability, % at 10 µM; 1.5% of 140,000 active;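 active = viability at or under a set limit, the compound median less 4 SD, cut at about 6% in these data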;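 also: 0% = Hyamine 1622 control at 20 µM and 100% = untreated cell control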
HUVEC prolif 384 – inhibitors of HUVEC proliferation, primary screen, cell-based, 384-well. CellTiter-Glo luminescence, 72 h; hits give low values. viability, % at 10 µM (by protocol). 1.1% of 86,000 active;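 active = viability at or below 30%; inactive = viability above 30%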;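 also: 100% = median luminescence of DMSO-only cell control wells on each plate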
HCT116 PTEN-null – growth suppression of PTEN-null HCT116, primary screen, cell-based, CellTiter-Glo; HCT116 PTEN-null viability, 60 h; hits give low values; viability, % at 10 µM; 1.2% of 140,000 active; AID 827, 2007;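 active = viability at or below a set limit, 4 SD under the median of all tested compounds, cut at about 3.7% in these data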;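 also: PTEN knockout HCT116 line with beta catenin targeted HCT116 as companion control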
Lung fibro prol – antiproliferative effect on LL 47 fibroblasts – human, LL 47 cells, CellTiter-Glo luminescence, primary screen; LL 47 human lung fibroblast viability, ATP luminescence; hits give low values; 1.1% of 85,000 active; viability, % at 10 µM;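 active = viability at or below 50% in the single dose screen; inactive = viability above 50%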;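 also: compound exposure lasted 72 h before the ATP readout; 100% = median luminescence of untreated cell-only wells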
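Material: human LL 47 lung fibroblast cells; quantity: 1,150 cells/well; medium: IMEM plus 15% FBS; doses: 0.1% DMSO in all compound wells; timing: overnight attachment after seeding, then 72 h compound exposure at 37 °C; detection: CellTiter-Glo luminescence; measure: % viability of median cell-only signal; controls: cell-only wells, no compound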
H69AR inhibit – proliferation blockers of H69AR lung cancer cells, primary screen, cell-based, human, 86K library. H69AR lung tumor viability, ATP luminescence, 72 h; hits give low values. viability, % at 10 µM. 6% of 85,000 active. AID 598, 2007;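 active = viability at or below 40%; inactive = viability above 40%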;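 also: multidrug resistant small cell line overexpressing MRP-1 efflux transporter; 100% = mean luminescence of untreated control wells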
Starred values were filed as active, the others as inactive; nt = no result given; ! = repeats disagree. This excerpt belongs to a sample that is enriched for hits.

SMILES	HCT116 bCat-KO	HUVEC prolif 384	HCT116 PTEN-null	Lung fibro prol	H69AR inhibit
CCOC(=O)c1c(C)n(Cc2ccc3c(c2)OCO3)c2ccc(O)cc12	82	82	84	94	94
CCCS(=O)(=O)N1CCC(C(=O)N2CCC3(CC2)OCCO3)CC1	91	100	101	42*	84
O=C1/C(=C\c2cc3c(cc2Br)OCO3)N2CCC1CC2	84	nt	95	nt	nt
Cc1cccc(-n2c(O)c(C=NCc3cccnc3)c(=O)[nH]c2=O)c1C	110	89	95	92	93
CN1CCc2nc3sc(C(=O)NC(C)(C)C)c(N)c3cc2C1	83	88	92	100	93
O=C(c1cccs1)c1cn(Cc2ccccc2Cl)c2ccccc12	78	93	75	92	34*
FC(F)(F)c1ccc2c(c1)N(CCCN1CCN(CCCl)CC1)c1ccccc1S2	68	37	56	89	1.4*
COc1ccc(CCNC(=O)c2c(N)n(CCN3CCOCC3)c3nc4ccccc4nc23)cc1OC	33	59	21	92	12*
Cc1ccnc(-n2c(C)nc3ccccc3c2=O)c1	88	102	94	101	87
OC1(c2cccnc2)CC2CCC(C1)N2Cc1nnnn1Cc1ccccc1 (centres undefined)	87	98	85	91	72
Cc1ccccc1C(O)(Cc1ccccc1)C1CN2CCC1CC2 (centres undefined)	1.1*	48	0.3*	71	42
CC(C)CC12CN3CCN(CC(C3)C1O)C2 (centres undefined)	110	98	95	102	102
O=C(c1ccccc1)C(CN1CCCC1)c1ccccc1 (centres undefined)	1.8*	nt	1.5*	nt	nt
CC(C)CCn1c(=O)c(C(=O)Nc2ccccc2S(N)(=O)=O)c(O)c2ccccc21	29	59	21	50	7.4*
Cc1ccc(N2C(=O)NC(=O)C(CCc3ccccn3)(Cc3cccc(Cl)c3Cl)C2=O)cc1 (centres undefined)	87	nt	85	nt	nt
Cc1ccccc1Cc1c(C)nc2nc(SCC(=O)N3CCC4(CC3)OCCO4)nn2c1C	90	nt	87	nt	nt
O=c1[nH]c(=O)n(C2CCCCCC2)c(O)c1C=NC1CCN(Cc2ccccc2)CC1	93	103	73	95	35*
CCOCCCn1c(N)c(C(=O)Nc2sc3c(c2C(=O)OC)CCCC3)c2nc3ccccc3nc21	48	nt	29	nt	nt
O=C(Cn1cc(C(=O)c2ccccc2F)c2ccccc21)NCc1ccco1	99	74	88	43*	112
CC1(C)CN2C(c3ccc(Cl)cc3)N2C1 (centres undefined)	86	102	96	100	100
O=C1NC(=O)C2(Cc3ccccc3N3CCOCC32)C(=O)N1c1ccccc1 (centres undefined)	28	72	24	94	19*
O=C(COc1ccc(Cl)cc1)N1CCN(C/C=C/c2ccccc2)CC1	68	84	66	80	27*
N#CSCC(=O)N1c2ccccc2CCc2ccccc21	3.8*	nt	2.5*	nt	nt
CN1C2CCC1/C(=C/c1ccccn1)C(=O)/C2=C\c1ccccn1	1.8*	nt	1.8*	nt	nt
COc1ccc(-c2nc3ccccc3n2OC(=O)N(C)C)cc1	107	89	105	96	64
SMILES	HCT116 bCat-KO	HUVEC prolif 384	HCT116 PTEN-null	Lung fibro prol	H69AR inhibit
CN(C)c1ccc(C(=O)c2ccc(N(C)C)cc2)cc1	19	41	24	55	16*
Cc1ccc(-c2nc(N(C)C3CCN(C)CC3)c3ccccc3n2)cc1	1.4*	4.3*	1.4*	38*	2.7*
CCCCCn1c(=O)c(C(=O)Nc2ccncc2)c(O)c2ccccc21	nt	69	nt	49*	5.1*
C[C@H]1CCC[C@@H](O)CCC/C=C/c2cc(O)cc(O)c2C(=O)O1	47	34	43	70	6.5*
CCN(CC)S(=O)(=O)c1ccc(N=Cc2c(O)n(-c3ccccc3)c(=O)[nH]c2=O)cc1	85	87	90	93	92
O=C(c1ccc2c(c1)ncn2C1CCCCC1)N1CCC2(CC1)OCCO2	17	60	22	75	17*
COCCNC(=O)c1c(N)n(CCC(C)C)c2nc3ccccc3nc12	83	71	74	102	15*
COc1ccc(CCNC(=O)c2c(N)n(CCN3CCOCC3)c3nc4ccccc4nc23)cc1	0.4*	54	0.3*	79	22*
COc1ccccc1N=Cc1c(O)n(C)c(=O)n(C)c1=O	92	97	95	93	1.3*
O=P(NS(=O)(=O)c1ccc(Cl)cc1)(Oc1ccccc1)Oc1ccccc1	94	93	91	98	107
O=C(COc1ccccc1)N1CCN(C/C=C/c2ccccc2)CC1	82	91	80	94	65
CN1C(=O)N(C)C(=O)C2(Cc3cc([N+](=O)[O-])ccc3N(C)C2c2ccccc2)C1=O (centres undefined)	83	nt	84	nt	nt
O=C(c1ccco1)c1cn(Cc2ccc(Cl)cc2)c2ccccc12	53	71	60	95	11*
Nc1c(C(=O)NCCc2ccccc2)c2nc3ccccc3nc2n1CCN1CCOCC1	1.7*	55	1.9*	92	1.6*
CCOC(=O)C1C(=O)NC23CCCC2C1c1ccccc1O3 (centres undefined)	89	110	95	106	92
CN1CCC(N(C)c2nc(-c3ccccc3)nc3ccccc23)CC1	24	66	24	90	27*
Clc1ccccc1Nc1ncnc(-n2cccc2)n1	94	nt	85	nt	nt
Cc1nn(Cc2ccccc2Cl)c(C)c1C(=O)OCC(=O)NC1CCCC(C)C1C (centres undefined)	83	nt	74	nt	nt
CCCC(C)C1(CC)C(=O)NC(=O)N=C1N (centres undefined)	100	nt	101	nt	nt
CCC(C)n1c(O)c(/C=N/NC(=O)c2ccncc2)c(=O)[nH]c1=S (centres undefined)	90	nt	98	nt	nt
CC1CCCC(C2(O)C(=O)Nc3ccccc32)C1=O (centres undefined)	95	98	105	98	101
CCS(=O)(=O)N1CCC(C(=O)N2CCC3(CC2)OCCO3)CC1	97	108	104	115	104
O=C1/C(=C/c2ccc([N+](=O)[O-])cc2)N2CCC1CC2	68	nt	71	nt	nt
CCCCCCN=Cc1c(O)n(C)c(=O)n(C)c1=O	75	91	85	97	63
O=C1NC(=O)C2(Cc3ccccc3N3CCCC32)C(=O)N1c1ccccc1 (centres undefined)	87	87	94	90	102
CC1CCC[C@H](O)CCCCCc2cc(O)cc(O)c2C(=O)O1 (some centres undefined)	105	nt	93	nt	nt
